Laboratory results taken from PubChem BioAssay.
Results filed as inconclusive are left out.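 Rule for the calls, unless noted: active = viability at or below 27.92% in each of two runs, the all-compound median minus 4 SD; inconclusive = no clear call, values can overlap the other calls; inactive = the rest.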

How the values were obtained:
[1] = S. cerevisiae growth inhibition in permissive medium (OD615), pilot counter-assay for S. cerevisiae lifespan shortening project, permissive growth control (AID 705;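 active = growth inhibition above 25% in both replicates, a cutoff set 3 SD above the mean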); conditions: OD615, 24 h, at 10 µM, active compounds read high
Summary of the method: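 System: Engineered DeaD yeast | Buffer or medium: SC raffinose/galactose permissive medium | Incubation: Cells pre-grown 4 h, then 24 h compound exposure, 30 °C humidified | Measured by: Absorbance (optical density) at 615 nm | Read-out: Reduction in yeast growth (OD615)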

[2] = S. cerevisiae growth inhibition in restrictive medium, OD615, pilot screen, restrictive growth control, yeast lifespan reduction project (AID 706;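 active = growth inhibition above a set limit, 3 SD over mean compound inhibition, in both replicates, cut at about 43% in these data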;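 note: modified DeaD lifespan yeast strain shifted to restrictive glucose medium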); conditions: OD615, 48 h, at 10 µM, active compounds read high
Summary of the method: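 Material: modified S. cerevisiae; Medium: glucose-based CSMM-D restrictive medium; Compound dosing: one concentration, 10 µM final, 0.25% DMSO; Incubation: 48 h compound exposure at 30 °C; Measured by: OD615.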

[3] = doxorubicin toxicity protection in MRP-1 cells – H69AR cells, CellTiter-Glo, duplicate, MRP-1 activator project, pilot screen (AID 807;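 active = viability increase at or above a cutoff of the median across tested compounds plus 3 SD, cut at about 8.5% in these data, passing the limit was not always enough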;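 note: compound pretreatment 18-22 h then 72 h combined with doxorubicin; 0% = doxorubicin alone and 100% = vehicle without doxorubicin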); conditions: H69AR viability with doxorubicin, CellTiter-Glo luminescence; at 10 µM; active compounds read high
[4] = viability of HCT116 without oncogenic beta-catenin – human colon tumor cells, pilot screen (AID 823;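 active = cell viability at or below a set limit in both duplicate runs, the limit being the all-compound median minus 4 SD, cut at about 23% in these data, passing the limit was not always enough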;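 note: 0% = wells killed by 20 µM Hyamine and 100% = untreated DMSO cell wells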); conditions: HCT116 beta-catenin knockout viability, CellTiter-Glo, 60 h; at 10 µM; active compounds read low
[5] = viability of PTEN-null HCT116 cells – cell-based, HCT116 clonal line, CellTiter-Glo, pilot screen (AID 824); conditions: HCT116 PTEN-deleted viability, 60 h, at 10 µM, active compounds read low;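 note: 0% = 20 µM Hyamine control and 100% = vehicle cell control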
[6] = RAM pathway blockade in budding yeast – dse1pr::URA3 reporter, 5-FOA selection, pilot screen (AID 869;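 active = inhibition over a set limit, the all-compound mean plus 3 SD, in both replicate runs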;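 note: 0% = DMSO wells with no growth and 100% = 10 µM 1-NA-PP1 with full growth; RAM network block rescues cells from 5-FOA so hits raise OD615 growth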); conditions: S. cerevisiae dse1pr::URA3 5-FOA growth, OD615, 2 d; at 10 µM; active compounds read high; strain carries analog-sensitive mutant Cbk1 kinase
[7] = RAM signaling pathway blockade in yeast – S. cerevisiae, Pdr1DBD-CYC8 efflux-inhibited sensitized strain, primary screen (AID 1298;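 active = RAM network inhibition above 8.4% in each of two replicates, 3 SD over the compound average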;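 note: 0% = DMSO untreated cells without growth and 100% = 10 µM 1-NA-PP1 full growth; higher means more yeast growth rescued from 5-FOA killing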); conditions: S. cerevisiae cbk1-as DSE1-URA3 strain, 5-FOA growth OD615, 2 d; at 50 µM; active compounds read high

Cc1cccc(C)c1NC(=O)C1(N(Cc2ccco2)C(=O)CC2NC(=O)NC2=O)CCCCC1 (stereo not drawn)
inactive: growth inhibition [1] -7.47% | growth inhibition [2] -10.5% | viability increase [3] -2.27% | viability [4] 92.7% | viability [5] 93.9% | inhibition [6] 1.23% | RAM network inhibition [7] 0.68%

O=C(NC(=O)c1ccccc1)OCC(F)(F)F
inactive: growth inhibition [1] -6.06% | growth inhibition [2] -1.48% | viability increase [3] 0.71% | viability [4] 98.9% | viability [5] 103% | inhibition [6] 0.34% | RAM network inhibition [7] 3.03%

COc1ccccc1CNC(=O)c1ccc(CNc2c(N3CCCC3)c(=O)c2=O)cc1
inactive: growth inhibition [1] 3.65% | growth inhibition [2] -2.78% | viability increase [3] -2.46% | viability [4] 98.8% | viability [5] 94.8% | inhibition [6] 0.46% | RAM network inhibition [7] 2.8%

CCn1cc(C(=O)Nc2ccc3c(c2)OCCO3)c2cc(OC)c(OC)cc2c1=O
inactive: growth inhibition [1] -10% | growth inhibition [2] 2.6% | viability increase [3] -6.05% | viability [4] 101% | viability [5] 88.6% | inhibition [6] 0.915% | RAM network inhibition [7] -1.36%

CCCCCSc1nc2c(c(=O)[nH]c(=O)n2C)n1CC
inactive: growth inhibition [1] -13.1% | growth inhibition [2] 1.94% | viability increase [3] -3.9% | viability [4] 88% | viability [5] 88% | inhibition [6] 1.18% | RAM network inhibition [7] -1.69%

COCC(C)NC(=O)c1ccc(N(C)C)cc1 (stereo not drawn)
inactive: growth inhibition [1] 2.19% | growth inhibition [2] 8.57% | viability increase [3] 2.2% | viability [4] 104% | viability [5] 94.5% | inhibition [6] 2.1% | RAM network inhibition [7] 0.51%

O=C(CSc1nnc(Cc2cc(=O)[nH]c(=O)[nH]2)n1-c1ccc(F)cc1)N1CCCCC1
inactive: growth inhibition [1] -4.41% | growth inhibition [2] 1.35% | viability increase [3] -0.28% | viability [4] 104% | viability [5] 105% | inhibition [6] 0.87% | RAM network inhibition [7] 2.55%

COC(=O)c1c(S(N)(=O)=O)c2ccccc2n1C
inactive: growth inhibition [1] -2.33% | growth inhibition [2] 2.71% | viability increase [3] -1.28% | viability [4] 100% | viability [5] 102% | inhibition [6] 1.06% | RAM network inhibition [7] 4.32%

CCOc1cc(C#N)c(NC(=O)c2ccnn2C)cc1OCC
inactive: growth inhibition [1] 8.46% | growth inhibition [2] 2.96% | viability increase [3] -2.47% | viability [4] 82.3% | viability [5] 97.7% | inhibition [6] 0.55% | RAM network inhibition [7] 5.18%

CC1CN(c2cc(=O)n(Cc3ccc(F)cc3)c(=O)[nH]2)CC(C)O1 (stereo not drawn)
inactive: growth inhibition [1] 5.64% | growth inhibition [2] -6.42% | viability increase [3] 0.06% | viability [4] 99.4% | viability [5] 105% | inhibition [6] 1.31% | RAM network inhibition [7] -0.24%

CC1=NC2(CCCc3c2no[n+]3[O-])N(O)C1(C)C (stereo not drawn)
inactive: growth inhibition [1] 6.66% | growth inhibition [2] 3.75% | viability increase [3] -1.89% | viability [4] 101% | viability [5] 98.7% | inhibition [6] 1.36% | RAM network inhibition [7] 1.51%

CCN(CC)CC(O)COc1ccccc1C(=O)CCc1ccccc1 (stereo not drawn)
inactive: growth inhibition [1] -17.4% | growth inhibition [2] -14.3% | viability increase [3] -4.88% | viability [4] 73% | viability [5] 80.5% | inhibition [6] 0.58% | RAM network inhibition [7] 4.17%

CCOC(=O)CNC(=O)CSc1nnc(Cn2c(=O)sc3ccccc32)n1C
inactive: growth inhibition [1] -6.96% | growth inhibition [2] 6.85% | viability increase [3] -1.45% | viability [4] 108% | viability [5] 98% | inhibition [6] 0.83% | RAM network inhibition [7] 3.34%

CCCc1nc(SCC(=O)NCc2ccc3c(c2)OCO3)c2c(=O)n(C)c(=O)n(C)c2n1
inactive: growth inhibition [1] 1.28% | growth inhibition [2] 7.41% | viability increase [3] -6.51% | viability [4] 61.1% | viability [5] 57.5% | inhibition [6] 2.25% | RAM network inhibition [7] 5.66%

Cc1onc(-c2ccccc2Cl)c1C(=O)NCCN1Cc2ccccc2C1=O
inactive: growth inhibition [1] -0.695% | growth inhibition [2] 4.3% | viability increase [3] -4.11% | viability [4] 102% | viability [5] 90.5% | inhibition [6] 0.375% | RAM network inhibition [7] 0.31%

O=C(CC12CC3CC(CC(C3)C1)C2)NCO
inactive: growth inhibition [1] 4.32% | growth inhibition [2] 5.98% | viability increase [3] 0.63% | viability [4] 100% | viability [5] 104% | inhibition [6] 1.92% | RAM network inhibition [7] -1.39%

N#CC1=C(N)OC2=C(C(=O)CCC2)C1c1ccsc1 (stereo not drawn)
inactive: growth inhibition [1] -7.86% | growth inhibition [2] -3.94% | viability increase [3] -1.81% | viability [4] 93.2% | viability [5] 103% | inhibition [6] 1.52% | RAM network inhibition [7] 4.01%

O=C(NCC1(c2ccccc2)CCOCC1)c1ccc(Br)o1
inactive: growth inhibition [1] -2.18% | growth inhibition [2] -3.91% | viability increase [3] 2.31% | viability [4] 93% | viability [5] 92.3% | inhibition [6] 0.365% | RAM network inhibition [7] 2.97%

CC1=C(C(=O)OCCOc2ccccc2)C(c2ccc(C)o2)C2=C(CC(C)(C)CC2=O)N1 (stereo not drawn)
inactive: growth inhibition [1] -17.6% | growth inhibition [2] -10.8% | viability increase [3] -0.88% | viability [4] 78.2% | viability [5] 78.6% | inhibition [6] 1.73% | RAM network inhibition [7] 7.5%

COc1ccc2cc(S(=O)(=O)N3CCOCC3)ccc2c1
inactive: growth inhibition [1] -11.2% | growth inhibition [2] -7.81% | viability increase [3] -1.77% | viability [4] 94.4% | viability [5] 99.2% | inhibition [6] 0.075% | RAM network inhibition [7] 1.03%

Cc1ccc(-n2ncc3c(=O)[nH]c(SCC(=O)N4CCCC4)nc32)cc1C
inactive: growth inhibition [1] -6.01% | growth inhibition [2] -4.8% | viability increase [3] -4.32% | viability [4] 105% | viability [5] 91.8% | inhibition [6] 1.81% | RAM network inhibition [7] 1.73%

O=C(CN1CCOc2ccccc21)NCc1ccc(Cl)cc1
inactive: growth inhibition [1] -36.4% | growth inhibition [2] -1.02% | viability increase [3] -6.71% | viability [4] 90.8% | viability [5] 81.6% | inhibition [6] 0.665% | RAM network inhibition [7] -0.68%

Cc1cccc(-c2nc(CS(=O)CC(=O)NCC3CCCO3)c(C)o2)c1 (stereo not drawn)
inactive: growth inhibition [1] 4.35% | growth inhibition [2] 17.3% | viability increase [3] -2.27% | viability [4] 105% | viability [5] 96.3% | inhibition [6] 0.725% | RAM network inhibition [7] 2.14%

CCC(=O)N1C(C(=O)O)CSC1c1ccc(OC)cc1 (stereo not drawn)
inactive: growth inhibition [1] -0.64% | growth inhibition [2] 6.29% | viability increase [3] -0.61% | viability [4] 98.1% | viability [5] 93.5% | inhibition [6] 1.16% | RAM network inhibition [7] 2.87%
